# According to ChEMBL document CHEMBL3822425, “Isatin Derived Spirocyclic Analogues with α-Methylene-γ-butyrolactone as Anticancer Agents: A Structure-Activity Relationship Study” (J Med Chem, 2016):
# Active and inactive are the calls of the source. The rule behind the calls is not given here.
# Assays:
# A2780 [1] = experiment: Cytotoxicity against human A2780 cells assessed as cell growth inhibition after 3 days by presto blue dye based plate reader method; type: functional; settings: A2780, 72 h
# In short: (§1)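 Cells in DMEM high glucose/10% FBS (A2780 in RPMI/10% FBS), 4,000 per well, overnight, then 40 to 0.039 µM or vehicle, 24, 48, 72 h at 37°C, 5% CO2; PrestoBlue 15 min, fluorescence 560ex/590em; growth as 100×[(T−Tz)/(C−Tz)] per NCI algorithm.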
# A2780 [2] = experiment: Potency index, ratio of parthenolide EC50 to compound EC50 for cell growth inhibition of human A2780 cells; type: functional
# SW480 [3] = experiment: Potency index, ratio of ibrutinib IC50 to compound IC50 for cell growth inhibition of human SW480 cells; type: functional
# HeLa [4] = experiment: Cytotoxicity against human HeLa cells expressing GFP assessed as cell growth inhibition after 3 days by presto blue dye based plate reader method; type: functional; settings: 72 h; in short: as §1
# SW480 [5] = experiment: Cytotoxicity against human SW480 cells assessed as cell growth inhibition after 3 days by presto blue dye based plate reader method; type: functional; settings: SW480, 72 h
# HeLa [6] = experiment: Potency index, ratio of ibrutinib IC50 to compound IC50 for cell growth inhibition of human HeLa cells; type: functional
# MIA PaCa-2 [7] = experiment: Potency index, ratio of parthenolide IC50 to compound IC50 for cell growth inhibition of human MIAPaCa2 cells; type: functional
# A2780 [8] = experiment: Potency index, ratio of ibrutinib EC50 to compound EC50 for cell growth inhibition of human A2780 cells; type: functional
# SW480 [9] = experiment: Potency index, ratio of parthenolide IC50 to compound IC50 for cell growth inhibition of human SW480 cells; type: functional
# MIA PaCa-2 [10] = experiment: Potency index, ratio of ibrutinib IC50 to compound IC50 for cell growth inhibition of human MIAPaCa2 cells; type: functional
# [11] = Cytotoxicity against human MIAPaCa2 cells assessed as cell growth inhibition after 3 days by presto blue dye based plate reader method; type: functional; settings: MIA PaCa-2, 72 h; in short: as §1
# HeLa [12] = experiment: Potency index, ratio of parthenolide IC50 to compound IC50 for cell growth inhibition of human HeLa cells; type: functional
# Mus musculus [13] = experiment: Downregulation of Mcl-1 in human A2780 cells xenografted in nude C57B6 mouse in presence of cisplatin by […]; type: functional, organism-based
# MDA-MB-231 [14] = experiment: Cytotoxicity against human MDA-MB-231 cells assessed as cell growth inhibition at 0.039 to 40 uM by presto blue dye based plate reader method; type: functional; settings: TDE = time-dependent effect
# SK-OV-3 [15] = experiment: Induction of apoptosis in human SKOV3 cells assessed as caspase 3/7 activation after 24 hrs in presence of cisplatin by Caspase Glo-3/7 luminescence assay; type: functional, cell-based
# In short: (§2)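 SKOV3 at 3,000 cells per well, overnight; compound 24 h; alamarBlue 3 h with fluorescence 560ex/590em as viability read; Caspase-Glo 3/7 reagent, shaken 30 s, 1 h room temperature, luminescence at 1000 ms integration.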
# [16] = biological target: T1, Inhibitor of nuclear factor kappa-B kinase subunit beta (Homo sapiens) (UniProt O14920); experiment: Inhibition of IKKbeta in human MIAPaCa2 cells assessed as reduction in IkappaBalpha phosphorylation at 10 to 20 uM by Western blot analysis; type: cell-based; settings: MIA PaCa-2
# T1 sequence (whole entry): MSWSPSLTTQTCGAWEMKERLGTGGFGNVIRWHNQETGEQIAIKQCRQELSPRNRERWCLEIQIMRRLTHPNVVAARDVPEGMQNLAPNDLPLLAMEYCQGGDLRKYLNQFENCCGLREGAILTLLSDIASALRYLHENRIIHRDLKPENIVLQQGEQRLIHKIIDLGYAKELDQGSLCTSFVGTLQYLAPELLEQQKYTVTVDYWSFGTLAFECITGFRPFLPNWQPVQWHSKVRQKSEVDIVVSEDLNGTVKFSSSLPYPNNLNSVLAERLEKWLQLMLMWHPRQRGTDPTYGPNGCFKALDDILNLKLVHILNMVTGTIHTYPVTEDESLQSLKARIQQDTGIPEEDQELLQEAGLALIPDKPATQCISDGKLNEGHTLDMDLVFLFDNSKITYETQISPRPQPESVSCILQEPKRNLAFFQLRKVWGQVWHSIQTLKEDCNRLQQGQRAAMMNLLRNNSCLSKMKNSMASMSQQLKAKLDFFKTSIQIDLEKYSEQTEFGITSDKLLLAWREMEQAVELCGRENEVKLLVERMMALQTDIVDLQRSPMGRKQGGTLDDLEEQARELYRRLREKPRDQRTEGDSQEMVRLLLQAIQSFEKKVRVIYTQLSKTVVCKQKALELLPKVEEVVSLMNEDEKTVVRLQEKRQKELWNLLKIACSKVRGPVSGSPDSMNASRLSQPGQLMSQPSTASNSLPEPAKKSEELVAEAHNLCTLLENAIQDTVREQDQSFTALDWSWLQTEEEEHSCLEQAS
# MDA-MB-231 [17] = experiment: Cytotoxicity against human MDA-MB-231 cells assessed as cell growth inhibition after 3 days by presto blue dye based plate reader method; type: functional; in short: as §1
# HeLa [18] = experiment: Anticlonogenic activity against human HeLa cells assessed as inhibition of colony formation after 2 to 7 days by crystal violet staining; type: functional, cell-based
# In short: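 HeLa cells seeded at 500-1000 per well, grown 24 h, drug-treated 48 h at 37°C (DMSO control), then fresh medium for 7 days; methanol fixed 15 min, 0.1% crystal violet 30 min at room temperature, colonies over 50 cells counted.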
# [19] = Inhibition of TNFalpha-induced IKKbeta-mediated NF-kappaB activity in human A549 cells after 2 hrs followed by TNFalpha addition for 3 hrs by ONE-Glo Luciferase reporter based luminescence assay; type: cell-based
# In short: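 A549 NF-κB luciferase cells (hygromycin B-maintained), 50,000 per well overnight; compound 2 h, then 20 ng/mL TNFα 3 h; alamarBlue 3 h as seeding/viability control; ONE-Glo added, 10 min room temperature, luminescence at 1000 ms.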
# Mus musculus [20] = experiment: Toxicity in nude C57B6 mouse orthotopic model of ovarian cancer xenografted with human A2780 cells assessed overt toxicity at 1 to 5 mg/kg administered ip 5 days a week for 4 weeks; type: organism-based; settings: in vivo
# Mus musculus [21] = experiment: Downregulation of NF-kappaB p65 in human A2780 cells xenografted in nude C57B6 mouse by immunohistochemistry method; type: functional, organism-based
# In short: (§3)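 A2780 tumors from the day-30 nude-mouse study: H&E staining to locate tumor areas, cores punched into a tissue microarray, sections stained with rabbit anti-p65 or anti-Mcl-1 via polymer detection, scored 0-3 by percentage of positive cells (3 = ≥67% positive).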
# A549 [22] = experiment: Inhibition of TNFalpha-induced IKKbeta-mediated NF-kappaB activity in human A549 cells at 10 uM after 2 hrs followed by TNFalpha addition for 3 hrs by ONE-Glo Luciferase reporter based luminescence assay; type: cell-based
# A2780 [23] = experiment: Anticancer activity against human A2780 cells xenografted in nude C57B6 mouse orthotopic model of ovarian cancer assessed as tumor growth inhibition at 2.5 mg/kg administered ip 5 days a week for 4 weeks; type: functional; settings: read-out: TGI
# In short: (§4)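 Nude mice injected with 2 million A2780 ovarian cancer cells; treatment began day 3 (7 groups). Arms: vehicle, 1, 2.5 or 5 mg/kg given 5 days/week to day 30; cisplatin 2 or 4 mg/kg on days 5, 9, 14, 21; or 2.5 mg/kg plus 2 mg/kg cisplatin. Day 30: mice sacrificed, tumors removed and weighed.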
# Mus musculus [24] = experiment: Downregulation of Mcl-1 in human A2780 cells xenografted in nude C57B6 mouse by immunohistochemistry method; type: functional, organism-based; in short: as §3
# SK-OV-3 [25] = experiment: Induction of apoptosis in human SKOV3 cells assessed as caspase 3/7 activation after 24 hrs in absence of cisplatin by Caspase Glo-3/7 luminescence assay; type: functional, cell-based; in short: as §2
# HeLa [26] = experiment: Induction of apoptosis in human HeLa cells assessed as PARP cleavage after 24 to 48 hrs by Western blot analysis; type: functional, cell-based
# In short: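 Cells collected with media and trypsinized pellet combined, lysed in RIPA buffer (pH 8.0), 4-20% SDS-PAGE, Western blot with anti-PARP to detect cleavage; HeLa timepoint 48 h.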
# Mus musculus [27] = experiment: Downregulation of NF-kappaB p65 in human A2780 cells xenografted in nude C57B6 mouse in presence of cisplatin by […]; type: functional, organism-based
# A2780 [28] = experiment: Anticancer activity against human A2780 cells xenografted in nude C57B6 mouse orthotopic model of ovarian cancer assessed as tumor growth inhibition administered ip 5 days a week for 4 weeks; type: functional; in short: as §4
# A2780 [29] = experiment: Potentiation of cisplatin-induced growth inhibition of human A2780 cells assessed as combination index at 1 to 10 uM after 3 days; type: functional
# In short: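 Combination index values derived from median effect plots and dose-effect curves of combined treatments.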
# A549 [30] = experiment: Inhibition of TNFalpha-induced IKKbeta-mediated NF-kappaB activity in human A549 cells at 10 uM after 2 hrs followed by TNFalpha addition for 7 hrs by ONE-Glo Luciferase reporter based luminescence assay; type: cell-based
# In short: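 A549 luciferase cells grown 5 passages without TNFα then 2 passages with or without 5 ng/mL TNFα; 50,000 per well overnight; 10 µM compound 2 h; then 20 ng/mL TNFα 7 h; PrestoBlue 10 min (560ex/590em) viability; ONE-Glo 10 min, luminescence 1000 ms.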
# serum albumin = serum albumin (Homo sapiens, UniProt P02768); experiment: Binding affinity to human serum albumin assessed as half life by HPLC analysis; type: ADME
# A2780 [31] = experiment: Anticancer activity against human A2780 cells xenografted in nude C57B6 mouse orthotopic model of ovarian cancer assessed as tumor growth inhibition at 2.5 mg/kg administered ip 5 days a week for 4 weeks in presence of 2 mg/kg of cisplatin; type: functional; in short: as §4
# [32] = biological target: T1, Inhibitor of nuclear factor kappa-B kinase subunit beta (Homo sapiens); experiment: Inhibition of IKKbeta in human MDA-MB-231 cells assessed as reduction in IkappaBalpha phosphorylation by Western blot analysis; type: cell-based
# In short: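 MDA-MB-231 cytoplasmic fractions: swelling 30 min on ice in HEPES/KCl/EDTA/DTT buffer with inhibitors, 1.25% NP-40, centrifuged; lysates on 4-20% gels, PVDF, anti-phospho-IκBα and anti-IκBα, tubulin or GAPDH loading control, ECL detection.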
# A2780 [33] = experiment: Anticancer activity against human A2780 cells xenografted in nude C57B6 mouse orthotopic model of ovarian cancer assessed as tumor growth inhibition at 5 mg/kg administered ip 5 days a week for 4 weeks; type: functional; settings: read-out: TGI; in short: as §4
# Sequence of serum albumin (P02768 whole entry): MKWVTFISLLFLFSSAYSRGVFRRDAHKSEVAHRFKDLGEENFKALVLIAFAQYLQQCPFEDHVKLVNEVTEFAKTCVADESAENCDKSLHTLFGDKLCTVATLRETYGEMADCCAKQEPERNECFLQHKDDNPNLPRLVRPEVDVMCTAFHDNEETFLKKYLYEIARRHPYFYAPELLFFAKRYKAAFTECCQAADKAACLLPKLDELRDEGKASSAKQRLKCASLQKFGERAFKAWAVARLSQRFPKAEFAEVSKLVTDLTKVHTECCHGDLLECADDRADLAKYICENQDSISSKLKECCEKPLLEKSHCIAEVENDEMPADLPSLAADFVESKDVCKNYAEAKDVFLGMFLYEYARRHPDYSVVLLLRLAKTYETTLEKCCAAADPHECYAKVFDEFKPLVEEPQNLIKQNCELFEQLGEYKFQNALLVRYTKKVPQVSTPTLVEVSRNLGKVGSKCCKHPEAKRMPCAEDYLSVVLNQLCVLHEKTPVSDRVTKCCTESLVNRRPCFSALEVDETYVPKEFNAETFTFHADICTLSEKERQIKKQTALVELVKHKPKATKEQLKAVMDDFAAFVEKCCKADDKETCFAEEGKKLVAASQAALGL
compound,measurement,setting,value
C=C1CC2(OC1=O)C(=O)Nc1c(C)ccc(C)c12 (configuration not stated),EC50,A2780 [1],1000 nM
same,Ratio EC50,A2780 [2],13
same,Ratio IC50,SW480 [3],5
same,IC50,HeLa [4],3200 nM
same,IC50,SW480 [5],1200 nM
same,Ratio IC50,HeLa [6],5
same,Ratio IC50,MIA PaCa-2 [7],2
same,Ratio EC50,A2780 [8],20
same,Ratio IC50,SW480 [9],2
same,Ratio IC50,MIA PaCa-2 [10],5
same,IC50,[11],900 nM
same,Ratio IC50,HeLa [12],2
C=C1CC2(OC1=O)C(=O)Nc1ccccc12 (configuration not stated),Activity,Mus musculus [13],Active
same,growth inhibition (GI),MDA-MB-231 [14],tde
same,Activity,SK-OV-3 [15],Active
same,EC50,A2780 [1],2300 nM
same,inhibition,[16],Active
same,Ratio EC50,A2780 [2],4
same,growth inhibition (GI),MDA-MB-231 [17],Dose-dependent effect
same,inhibition,HeLa [18],Dose-dependent effect
same,IC50,[19],4000 nM
same,Activity,Mus musculus [20],Non-toxic
same,Activity,Mus musculus [21],Active
same,inhibition,A549 [22],> 70%
same,inhibition in vivo at 2.5 mg/kg,A2780 [23],21%
same,Activity,Mus musculus [24],Active
same,Activity,SK-OV-3 [25],Active
same,Activity,HeLa [26],Active
same,Activity,Mus musculus [27],Active
same,TGI,A2780 [28],10%
same,inhibition,A2780 [28],Dose-dependent effect
same,CI,A2780 [29],<1
same,inhibition,A549 [30],75%
same,half-life,serum albumin,4.83 h
same,TGI,A2780 [31],65%
same,inhibition,[32],Active
same,inhibition in vivo at 5 mg/kg,A2780 [33],40%
